The species entered for one assay is Mus musculus. Nature of the assay: Antiphotoaging activity in ICR mouse assessed as reduction of 3 J/cm'2 UVA-induced epidermal hypertrophy at 0.5 gram per square in dorsal skin immediately after UVA irradiation 3 times a week for up to 12 weeks. The assay is classed as functional, organism-based. A digest of the protocol:
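Female ICR mice, six weeks old, n = 4 per group, dorsal skin shaved. Given 3 J/cm2 UVA (4.762 mW/cm2), then 0.1% emulsion (Tefose 63 base) applied topically at 0.5 g per square right after irradiation. Done three times weekly for up to 12 weeks (total 108 J/cm2). Skin taken after final irradiation for histology.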

In assay [1] the test system is HDF. Nature of the assay: Antiphotoaging activity in HDF assessed as reduction of 6 J/cm'2 UVA-induced senescence-associated-beta-gal positive cells treated 4 hrs before UVA irradiation using 5-bromo-4-chloro-3-indoyl-beta-galactoside staining by microscopic analysis. The assay is classed as functional. As to conditions: Homo sapiens.
The test system of assay [2] is HDF. Nature of the assay: Effect on senescence-associated-beta-gal expression in HDF using 5-bromo-4-chloro-3-indoyl-beta-galactoside staining by microscopic analysis. As to conditions: Homo sapiens. The assay is classed as functional.
For assay [3], the system named is HDF. Description: Antiphotoaging activity in HDF assessed as protection against 6 J/cm'2 UVA-induced increase of MMP-1 protein expression treated 4 hrs before UVA irradiation by Western blot analysis. The format is functional. As to conditions: Homo sapiens. Put shortly: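 Fibroblasts pretreated with 5 μM, then given 6 J/cm2 UVA. Lysed in ice-cold RIPA with protease and phosphatase inhibitors; protein measured by Bradford. Immunoblot with rabbit monoclonal anti-MMP-1, actin as loading control. HRP secondary, chemiluminescence detection, densitometry. Three independent experiments.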
A general note: In western blotting, separated proteins are transferred to a membrane and probed.

Assay [4] relates to HDF. Nature of the assay: Antiphotoaging activity in HDF assessed as protection against 6 J/cm'2 UVA-induced increase of MMP-1 mRNA expression treated 4 hrs before UVA irradiation by quantitative RT-PCR analysis. The assay is classed as functional. As to conditions: Homo sapiens. Put shortly:
(§1)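 Fibroblasts treated with compound alone, UVA alone, or both. Total RNA extracted with Trizol; 2 μg reverse-transcribed. SYBR Green real-time qPCR with 0.3 μM each primer and 100 ng cDNA. GAPDH listed among the amplified genes.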

In assay [5] the test system is HDF. Description: Antiphotoaging activity in HDF assessed as protection against 6 J/cm'2 UVA-induced reduction of TIMP-1 mRNA expression treated 4 hrs before UVA irradiation by quantitative RT-PCR analysis. The note with it: Homo sapiens. The format is functional. A digest of the protocol:
as §1

Assay [6] has as its system HDF. Description: Antiphotoaging activity in HDF assessed as protection against 6 J/cm'2 UVA-induced reduction of COL1alpha1 mRNA expression treated 4 hrs before UVA irradiation by quantitative RT-PCR analysis. The format is functional. As to conditions: Homo sapiens. Put shortly: as §1
The test system of assay [7] is HDF. Nature of the assay: Antiphotoaging activity in HDF assessed as protection against 6 J/cm'2 UVA-induced reduction of fibronectin mRNA expression treated 4 hrs before UVA irradiation by quantitative RT-PCR analysis. The format is functional. As to conditions: Homo sapiens. A digest of the protocol: as §1
Assay [8] concerns HDF. Description: Antiphotoaging activity in HDF assessed as protection against 6 J/cm'2 UVA-induced reduction of procollagen 1 type 1 mRNA expression treated 4 hrs before UVA irradiation by quantitative RT-PCR analysis. The format is functional. As to conditions: Homo sapiens. Put shortly: as §1
For assay [9], the system named is HDF. Nature of the assay: Antiphotoaging activity in HDF assessed as protection against 6 J/cm'2 UVA-induced reduction of elastin mRNA expression treated 4 hrs before UVA irradiation by quantitative RT-PCR analysis. The assay is classed as functional. The note with it: Homo sapiens. Put shortly: as §1
Assay [10] concerns HDF. Nature of the assay: Effect on MMP-1 mRNA expression in HDF by quantitative RT-PCR analysis. The assay is classed as functional. The note with it: Homo sapiens. Put shortly: as §1
In assay [11] the test system is HDF. Nature of the assay: Effect on TIMP-1 mRNA expression in HDF by quantitative RT-PCR analysis. As to conditions: Homo sapiens. The format is functional. A digest of the protocol:
as §1

In assay [12] the test system is HDF. Nature of the assay: Effect on COL1alpha1 mRNA expression in HDF by quantitative RT-PCR analysis. As to conditions: Homo sapiens. The assay is classed as functional. Put shortly:
as §1

The test system of assay [13] is HDF. Description: Effect on fibronectin mRNA expression in HDF by quantitative RT-PCR analysis. The note with it: Homo sapiens. The format is functional. Put shortly:
as §1

Assay [14] relates to HDF. Description: Effect on procollagen 1 type 1 mRNA expression in HDF by quantitative RT-PCR analysis. The format is functional. The note with it: Homo sapiens. Put shortly: as §1
Assay [15] deals with HDF. Description: Effect on elastin mRNA expression in HDF by quantitative RT-PCR analysis. As to conditions: Homo sapiens. The format is functional. A digest of the protocol: as §1
The test system of assay [16] is HDF. Nature of the assay: Antiphotoaging activity in HDF assessed as increase of 6 J/cm'2 UVA-induced mitochondrial membrane potential treated 4 hrs before UVA irradiation using DiOC6 staining by flow cytometry. The format is functional. As to conditions: Homo sapiens. Put shortly: (§2)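 Normal fibroblasts (passages 5–10) pretreated 4 h at 5 μM or at various concentrations, then 6 J/cm2 UVA given in PBS (365 nm lamp, 4.762 mW/cm2) or sham-irradiated. Cells trypsinized, pelleted, stained with DiOC6 30 min at room temperature, washed, resuspended in PBS. Read at once by flow cytometry, FL-1 530/30 nm. Three independent experiments.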

Assay [17] concerns HDF. Description: Antiphotoaging activity in HDF assessed as reduction of 6 J/cm'2 UVA-induced ROS production treated 4 hrs before UVA irradiation using DCFH-DA staining by flow cytometry. The assay is classed as functional. The note with it: Homo sapiens. Put shortly:
(§3)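 Fibroblasts treated 4 h at 5 μM or at various concentrations, then exposed to 6 J/cm2 UVA in PBS (365 nm peak) or sham-irradiated. Loaded with DCFH-DA 10 μM for 30 min at 37 °C. DCF fluorescence read by flow cytometry on FL-1. Three independent experiments.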
For orientation: In flow cytometry, cells or beads pass a laser one at a time.

Assay [18] relates to HDF. Description: Effect on mitochondrial membrane potential in HDF at 5 uM after 4 hrs using DiOC6 staining by flow cytometry. The format is functional. The note with it: Homo sapiens. A digest of the protocol:
as §2

For assay [19], the system named is HDF. Nature of the assay: Effect on ROS production in HDF at 5 uM after 4 hrs using DCFH-DA staining by flow cytometry. The format is functional. As to conditions: Homo sapiens. Put shortly: as §3
For assay [20], the system named is HDF. Nature of the assay: Antiphotoaging activity in HDF assessed as protection against 6 J/cm'2 UVA-induced reduction of ATP level at 5 uM treated 4 hrs before UVA irradiation by bioluminescent assay. The assay is classed as functional. As to conditions: Homo sapiens. Put shortly: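 Fibroblasts exposed 4 h to compound at 5 μM, then irradiated with 6 J/cm2 UVA in PBS. Cells lysed at once and debris spun off. Supernatant ATP measured by luciferin–luciferase bioluminescence. Expressed as percent of unirradiated, untreated control. Three independent experiments.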

The nature of assay [21]: Antiphotoaging activity in HDF assessed as protection against 6 J/cm'2 UVA-induced reduction of cell survival at 5 uM treated 4 hrs before UVA irradiation measured after 24 hrs by MTT assay relative to control. The format is functional. The note with it: Homo sapiens, light or radiation study, read-out: Survival. A digest of the protocol: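 Normal human dermal fibroblasts (passages 5–10) seeded at 10 000 cells/well, grown overnight, exposed to compound at 5 μM for 4 h, then rinsed and irradiated in PBS with 6 J/cm2 UVA (365 nm lamp, 4.762 mW/cm2), after which medium was restored. After 24 h, MTT added for 2 h at 37 °C; formazan dissolved in DMSO, OD 540 nm. Reported as mean ± SD; three independent experiments, triplicate.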
(Formazan colour is commonly taken as a measure of viable cells.)

Assay [22] concerns HDF. Nature of the assay: Antiphotoaging activity in HDF assessed as protection against 6 J/cm'2 UVA-induced reduction of cell proliferation at 1 to 5 uM measured after 24 hrs by irradiation by MTT assay. The format is functional. The note with it: Homo sapiens, TDE = time-dependent effect. A digest of the protocol:
(§4)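 Fibroblasts seeded at 10 000 cells/well and left overnight. Pretreated with 0, 1, 2.5 or 5 μM for 2 or 4 h, then given 6 J/cm2 UVA in PBS; medium added back. After 24 h, MTT 2 h at 37 °C, formazan dissolved in DMSO, OD read at 540 nm. Three independent experiments.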

The test system of assay [23] is HDF. Description: Antiphotoaging activity in HDF assessed as protection against 6 J/cm'2 UVA-induced reduction of cell proliferation treated 2 to 4 hrs before UVA irradiation measured after 24 hrs by MTT assay. As to conditions: Homo sapiens. The format is functional. A digest of the protocol: as §4

Active and inactive are the calls of the source. The rule behind the calls is not given here.

Consider `COc1cccc(C#Cc2nnn3c2CCC3)c1`, for which the outcome in the assay filed under Mus musculus, in the assay on HDF [1], in the assay on HDF [3], with HDF [4], in the assay with HDF [5] and in the assay on HDF [6] was Active. Besides, the result in the assay with HDF [7], with HDF [8], in the assay with HDF [9] and in the assay on HDF [20] was Active. Moreover, the outcome with HDF [2], with HDF [10], in the assay on HDF [11], with HDF [12], with HDF [13] and in the assay with HDF [14] was inactive. The outcome in the assay with HDF [15], in the assay with HDF [18] and with HDF [19] was inactive. Besides, the Activity result in the assay with HDF [16] is “Dose-dependent effect”; with HDF [17] it was “Dose-dependent effect”; with HDF [22], “tde”; in the assay with HDF [23], “Dose-dependent effect”. In assay [21], the viability at 5 µM came out at 95.3%.

`COc1cccc(-c2nnn3c2CCC3)c1`: the viability at 5 µM in assay [21] stood at 58%.

Turning to `Fc1ccccc1C#Cc1nnn2c1CCC2`, the viability at 5 µM in [21] came out at 75.2%.

Turning to `O=[N+]([O-])c1cccc(C#Cc2nnn3c2CCC3)c1`, the viability at 5 µM in [21] was determined as 88.2%.

For the compound `O=[N+]([O-])c1cccc(-c2nnn3c2CCCC3)c1`, the viability at 5 µM in assay [21] came out at 62%.

Consider `c1ccc(-c2nnn3c2CCCC3)cc1`, for which, in [21], the viability at 5 µM worked out at 57%.

On to `COc1cccc(-c2nnn3c2CCCC3)c1`, for which the viability at 5 µM in assay [21] was 63.7%.

`O=[N+]([O-])c1ccc(C#Cc2nnn3c2CCC3)cc1`: the viability at 5 µM in [21] amounted to 84.1%.

Consider `O=[N+]([O-])c1ccc(-c2nnn3c2CCC3)cc1`, for which, in [21], the viability at 5 µM was found to be 70%.

For `O=[N+]([O-])c1cccc(C#Cc2nnn3c2CCCC3)c1`, the viability at 5 µM in [21] came to 71.3%.

In the case of `COc1cccc(C#Cc2nnn3c2CCCC3)c1`, the viability at 5 µM in [21] came out at 61.9%.

In the case of `COc1ccc(C#Cc2nnn3c2CCC3)cc1`, the viability at 5 µM in assay [21] amounted to 73.2%.

Consider `COc1ccc(-c2nnn3c2CCCC3)cc1`, for which the viability at 5 µM in assay [21] came to 54%.

As for `c1ccc(-c2nnn3c2CCC3)cc1`, the viability at 5 µM in assay [21] amounted to 61.1%.

For `CCc1ccc(C#Cc2nnn3c2CCCC3)cc1`, the viability at 5 µM in assay [21] was found to be 55.7%.

As to `COc1ccc(C#Cc2nnn3c2CCCC3)cc1`, in assay [21], the viability at 5 µM was 73%.

Regarding `O=[N+]([O-])c1cccc(-c2nnn3c2CCC3)c1`, the viability at 5 µM in assay [21] amounted to 52.8%.

As to `C(#Cc1nnn2c1CCC2)c1ccccc1`, the viability at 5 µM in assay [21] is 62.7%.

In the case of `O=[N+]([O-])c1ccc(-c2nnn3c2CCCC3)cc1`, the viability at 5 µM in [21] came to 52%.

`CCc1ccc(C#Cc2nnn3c2CCC3)cc1`: the viability at 5 µM in [21] was determined as 80.7%.

For `C(#Cc1nnn2c1CCCC2)c1ccccc1`, in assay [21], the viability at 5 µM worked out at 68.7%.

As for `Nc1ccccc1-c1nnn2c1CCCC2`, in [21], the viability at 5 µM worked out at 61%.

Turning to `Fc1ccccc1C#Cc1nnn2c1CCCC2`, the viability at 5 µM in assay [21] turned out to be 78.9%.

Turning to `Nc1ccccc1C#Cc1nnn2c1CCC2`, the viability at 5 µM in [21] stood at 71.2%.

In the case of `COc1ccc(-c2nnn3c2CCC3)cc1`, in [21], the viability at 5 µM came out at 70.3%.
